Measurements: ChEMBL document CHEMBL3853294, “Design, synthesis and biological evaluation of novel HSP70 inhibitors: N, N'-disubstituted thiourea derivatives” (Eur J Med Chem, 2016)

Species: Homo sapiens
Experiment: Inhibition of HSP70 in human BT/LapR1.0 cells assessed as potentiation of 1 uM of lapatinib-induced growth inhibition after 72 hrs by measuring coefficient of drug interaction by cell titer-glo based luminescence assay
Settings: not given
With `COc1cc(/C=C/C(=O)NC(NC(=S)Nc2ccccn2)C2CC2)cc(OC)c1OC` (stereo not given) the Activity was < 1. With `CC(C)(C)CC(NC(=O)/C=C/c1ccccc1)NC(=S)Nc1ccccc1` (stereo not given) the Activity was < 1. For `COc1cc(/C=C/C(=O)NC(NC(=O)Nc2ccccc2)C(C)C)cc(OC)c1OC` (stereo not given), the Activity was < 1. For `COc1cc(/C=C/C(=O)NC(CC(C)(C)C)NC(=S)Nc2cccnc2)cc(OC)c1OC` (stereo not given), the Activity was < 1. With `Cc1ccccc1NC(=S)NC(NC(=O)/C=C/c1ccccc1)C(C)(C)C` (stereo not given) the Activity was < 1. In the case of `COc1cc(/C=C/C(=O)NC(CC(C)C)NC(=S)Nc2ccccc2)cc(OC)c1OC` (stereo not given), the Activity is reported as < 1. `COc1cc(/C=C/C(=O)NC(NC(=S)NC2CCCCC2)C(C)(C)C)cc(OC)c1OC` (stereo not given) gave an Activity of 0.86. With `COc1cc(/C=C/C(=O)NC(CC(C)C)NC(=S)NC2CCCCC2)cc(OC)c1OC` (stereo not given) the Activity was < 1.

Target: Chaperone protein DnaK (Escherichia coli) (UniProt P0A6Y8)
Experiment: Inhibition of Escherichia coli DnaK ATPase activity at 200 uM incubated on shaker for 10 mins followed by 30 mins incubation by malachite green reagent based colorimetric assay
Settings: not given
For `COc1cc(/C=C/C(=O)NC(NC(=S)Nc2ccccn2)C2CC2)cc(OC)c1OC` (stereo not given), the inhibition was < 20%. In the case of `CC(C)(C)CC(NC(=O)/C=C/c1ccccc1)NC(=S)Nc1ccccc1` (stereo not given), the inhibition is reported as < 20%. `COc1cc(/C=C/C(=O)NC(CC(C)(C)C)NC(=S)Nc2cccnc2)cc(OC)c1OC` (stereo not given) showed an inhibition of 47.1%. For `Cc1ccccc1NC(=S)NC(NC(=O)/C=C/c1ccccc1)C(C)(C)C` (stereo not given), the inhibition was < 20%. Compound `COc1cc(/C=C/C(=O)NC(CC(C)C)NC(=S)Nc2ccccc2)cc(OC)c1OC` (stereo not given) has an inhibition of 50.4%. With `COc1cc(/C=C/C(=O)NC(NC(=S)NC2CCCCC2)C(C)(C)C)cc(OC)c1OC` (stereo not given) the inhibition was 35.8%. For `COc1cc(/C=C/C(=O)NC(CC(C)C)NC(=S)NC2CCCCC2)cc(OC)c1OC` (stereo not given), the inhibition was 46.2%.

Species: Homo sapiens
Experiment: Inhibition of HSP70 in human BT/LapR1.0 cells assessed as potentiation of 1 uM of lapatinib-induced growth inhibition at 10 uM after 72 hrs by cell titer-glo based luminescence assay
Settings: not given
How it was run: (§1)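 Cells were trypsinised and seeded at 5000 cells/well, then cultured 24 h at 37 °C. Compound was added at 10 µM, alone or with 1 µM lapatinib, and incubated 72 h at 37 °C. CellTiter-Glo reagent was added at a volume equal to the medium, followed by 3 min shaking and 10 min at room temperature. Luminescence (ATP) was read and normalised to the blank control group.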
Work on `COc1cc(/C=C/C(=O)NC(NC(=S)Nc2ccccn2)C2CC2)cc(OC)c1OC` (stereo not given) yielded a growth inhibition (GI) of 59.6%. Work on `CC(C)(C)CC(NC(=O)/C=C/c1ccccc1)NC(=S)Nc1ccccc1` (stereo not given) yielded a growth inhibition (GI) of 53%. With `COc1cc(/C=C/C(=O)NC(NC(=O)Nc2ccccc2)C(C)C)cc(OC)c1OC` (stereo not given) the growth inhibition (GI) was 32.8%. In the case of `COc1cc(/C=C/C(=O)NC(CC(C)(C)C)NC(=S)Nc2cccnc2)cc(OC)c1OC` (stereo not given), the growth inhibition (GI) is reported as 59.9%. `Cc1ccccc1NC(=S)NC(NC(=O)/C=C/c1ccccc1)C(C)(C)C` (stereo not given) showed a growth inhibition (GI) of 20.5%. `COc1cc(/C=C/C(=O)NC(CC(C)C)NC(=S)Nc2ccccc2)cc(OC)c1OC` (stereo not given) showed a growth inhibition (GI) of 42.2%. In the case of `COc1cc(/C=C/C(=O)NC(NC(=S)NC2CCCCC2)C(C)(C)C)cc(OC)c1OC` (stereo not given), the growth inhibition (GI) is reported as 57.8%. With `COc1cc(/C=C/C(=O)NC(CC(C)C)NC(=S)NC2CCCCC2)cc(OC)c1OC` (stereo not given) the growth inhibition (GI) was 48.1%.

Tested on: not listed separately
Experiment: Growth inhibition of human BT474 cells at 10 uM after 72 hrs by cell titer-glo based luminescence assay
Set-up: species or system BT-474
Settings: read-out: GI
How it was run: as §1
With `COc1cc(/C=C/C(=O)NC(NC(=S)Nc2ccccn2)C2CC2)cc(OC)c1OC` (stereo not given) the inhibition at 72 h, 10 µM was 20.1%. In the case of `CC(C)(C)CC(NC(=O)/C=C/c1ccccc1)NC(=S)Nc1ccccc1` (stereo not given), the inhibition at 72 h, 10 µM is reported as 11.3%. `COc1cc(/C=C/C(=O)NC(NC(=O)Nc2ccccc2)C(C)C)cc(OC)c1OC` (stereo not given) showed an inhibition at 72 h, 10 µM of 4.8%. Compound `COc1cc(/C=C/C(=O)NC(CC(C)(C)C)NC(=S)Nc2cccnc2)cc(OC)c1OC` (stereo not given) has an inhibition at 72 h, 10 µM of 22.1%. `Cc1ccccc1NC(=S)NC(NC(=O)/C=C/c1ccccc1)C(C)(C)C` (stereo not given) gave an inhibition at 72 h, 10 µM of 7%. `COc1cc(/C=C/C(=O)NC(CC(C)C)NC(=S)Nc2ccccc2)cc(OC)c1OC` (stereo not given) gave an inhibition at 72 h, 10 µM of 7.3%. `COc1cc(/C=C/C(=O)NC(NC(=S)NC2CCCCC2)C(C)(C)C)cc(OC)c1OC` (stereo not given) showed an inhibition at 72 h, 10 µM of 13.5%. In the case of `COc1cc(/C=C/C(=O)NC(CC(C)C)NC(=S)NC2CCCCC2)cc(OC)c1OC` (stereo not given), the inhibition at 72 h, 10 µM is reported as 16.5%.

Tested on: BT-474
Experiment: Potentiation of lapatinib-induced growth inhibition of human BT474 cells assessed as coefficient of drug interaction after 72 hrs by cell titer-glo based luminescence assay
Assay type: functional
Settings: not given
For `COc1cc(/C=C/C(=O)NC(NC(=S)Nc2ccccn2)C2CC2)cc(OC)c1OC` (stereo not given), the Activity was <1. Work on `CC(C)(C)CC(NC(=O)/C=C/c1ccccc1)NC(=S)Nc1ccccc1` (stereo not given) yielded an Activity of 0.79. In the case of `COc1cc(/C=C/C(=O)NC(NC(=O)Nc2ccccc2)C(C)C)cc(OC)c1OC` (stereo not given), the Activity is reported as <1. In the case of `COc1cc(/C=C/C(=O)NC(CC(C)(C)C)NC(=S)Nc2cccnc2)cc(OC)c1OC` (stereo not given), the Activity is reported as 0.81. With `Cc1ccccc1NC(=S)NC(NC(=O)/C=C/c1ccccc1)C(C)(C)C` (stereo not given) the Activity was <1. For `COc1cc(/C=C/C(=O)NC(CC(C)C)NC(=S)Nc2ccccc2)cc(OC)c1OC` (stereo not given), the Activity was <1. In the case of `COc1cc(/C=C/C(=O)NC(NC(=S)NC2CCCCC2)C(C)(C)C)cc(OC)c1OC` (stereo not given), the Activity is reported as 0.56. Compound `COc1cc(/C=C/C(=O)NC(CC(C)C)NC(=S)NC2CCCCC2)cc(OC)c1OC` (stereo not given) has an Activity of 0.73.

Tested on: BT-474
Experiment: Potentiation of lapatinib-induced growth inhibition of human BT474 cells at 10 uM after 72 hrs by cell titer-glo based luminescence assay
Assay type: functional
Settings: BT-474, 72 h, read-out: GI
How it was run: as §1
`COc1cc(/C=C/C(=O)NC(NC(=S)Nc2ccccn2)C2CC2)cc(OC)c1OC` (stereo not given) showed an inhibition of growth at 10 µM of 87.8%. Work on `CC(C)(C)CC(NC(=O)/C=C/c1ccccc1)NC(=S)Nc1ccccc1` (stereo not given) yielded an inhibition of growth at 10 µM of 84.9%. `COc1cc(/C=C/C(=O)NC(NC(=O)Nc2ccccc2)C(C)C)cc(OC)c1OC` (stereo not given) gave an inhibition of growth at 10 µM of 79.1%. For `COc1cc(/C=C/C(=O)NC(CC(C)(C)C)NC(=S)Nc2cccnc2)cc(OC)c1OC` (stereo not given), the inhibition of growth at 10 µM was 89.9%. With `Cc1ccccc1NC(=S)NC(NC(=O)/C=C/c1ccccc1)C(C)(C)C` (stereo not given) the inhibition of growth at 10 µM was 78.7%. For `COc1cc(/C=C/C(=O)NC(CC(C)C)NC(=S)Nc2ccccc2)cc(OC)c1OC` (stereo not given), the inhibition of growth at 10 µM was 76.6%. In the case of `COc1cc(/C=C/C(=O)NC(NC(=S)NC2CCCCC2)C(C)(C)C)cc(OC)c1OC` (stereo not given), the inhibition of growth at 10 µM is reported as 87.3%. `COc1cc(/C=C/C(=O)NC(CC(C)C)NC(=S)NC2CCCCC2)cc(OC)c1OC` (stereo not given) showed an inhibition of growth at 10 µM of 83.4%.

Tested on: not listed separately
Experiment: Growth inhibition of human BT/LapR1.0 cells at 10 uM after 72 hrs by cell titer-glo based luminescence assay
Settings: read-out: GI
How it was run: as §1
For `COc1cc(/C=C/C(=O)NC(NC(=S)Nc2ccccn2)C2CC2)cc(OC)c1OC` (stereo not given), the inhibition at 72 h, 10 µM was 17.4%. `CC(C)(C)CC(NC(=O)/C=C/c1ccccc1)NC(=S)Nc1ccccc1` (stereo not given) showed an inhibition at 72 h, 10 µM of 34.6%. In the case of `COc1cc(/C=C/C(=O)NC(NC(=O)Nc2ccccc2)C(C)C)cc(OC)c1OC` (stereo not given), the inhibition at 72 h, 10 µM is reported as 11.4%. For `COc1cc(/C=C/C(=O)NC(CC(C)(C)C)NC(=S)Nc2cccnc2)cc(OC)c1OC` (stereo not given), the inhibition at 72 h, 10 µM was 19.3%. `Cc1ccccc1NC(=S)NC(NC(=O)/C=C/c1ccccc1)C(C)(C)C` (stereo not given) showed an inhibition at 72 h, 10 µM of 9.7%. For `COc1cc(/C=C/C(=O)NC(CC(C)C)NC(=S)Nc2ccccc2)cc(OC)c1OC` (stereo not given), the inhibition at 72 h, 10 µM was 9.4%. With `COc1cc(/C=C/C(=O)NC(NC(=S)NC2CCCCC2)C(C)(C)C)cc(OC)c1OC` (stereo not given) the inhibition at 72 h, 10 µM was 39.8%. `COc1cc(/C=C/C(=O)NC(CC(C)C)NC(=S)NC2CCCCC2)cc(OC)c1OC` (stereo not given) showed an inhibition at 72 h, 10 µM of 38.8%.
